Reference: ChEMBL document CHEMBL1268838, “The synthesis and biologic evaluation of anti-platelet and cytotoxic β-nitrostyrenes” (Bioorg Med Chem, 2010)

Legend:
[1] = system: Integrin alpha-IIb/beta-3 (Homo sapiens); assay: Inhibition of glycoprotein 2b/3a activation in human platelets assessed as inhibition of thrombin-induced PAC-1 binding preincubated for 3 mins before thrombin challenge after 15 mins by flow cytometry; conditions: 0.25 h
HBL-100 [2] = assay: Cytotoxicity against human HBL100 cells at 20 uM after 72 hrs by MTT assay; assay type: functional; conditions: HBL-100, 72 h
[3] = Antiaggregatory activity in human platelets assessed as inhibition of thrombin-induced platelet aggregation preincubated for 3 mins before thrombin challenge by turbidimetry analysis; assay type: functional, cell-based
Summary of the method: (§1)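 Washed platelets from ACD-anticoagulated blood of drug-free healthy volunteers, resuspended at 3 × 10⁸/ml in Tyrode's solution with Ca²⁺ 2 mM, glucose 11.1 mM and BSA 3.5 mg/ml. Platelets were stirred at 1200 rpm and 37 °C for 3 min with DMSO (0.5%, vehicle) or compound, then the inducer was added. Aggregation was read by light-transmission aggregometry. IC50 is the mean of two independent experiments (TPA lines n = 3).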

[4] = Antiaggregatory activity in human platelets assessed as inhibition of collagen-induced platelet aggregation preincubated for 3 mins before collagen challenge by turbidimetry analysis; assay type: functional, cell-based
Summary of the method: as §1

[5] = Antiaggregatory activity in human platelets assessed as inhibition of TPA-induced platelet aggregation preincubated for 3 mins before TPA challenge by turbidimetry analysis; assay type: functional, cell-based
Summary of the method: as §1

[6] = Antiaggregatory activity in human platelets assessed as inhibition of A23187-induced platelet aggregation preincubated for 3 mins before A23187 challenge by turbidimetry analysis; assay type: functional, cell-based
Summary of the method: as §1

MDA-MB-231 [7] = assay: Cytotoxicity against human MDA-MB-231 cells after 72 hrs by MTT assay; assay type: functional, cell-based; conditions: MDA-MB-231, 72 h
Summary of the method: (§2)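 MDA-MB-231 breast cancer or HBL-100 non-malignant breast epithelial cells: freshly trypsinized cells seeded at 8000 per well, with compound added from DMSO-diluted stock. After 72 h, attached cells were given MTT (0.5 mg/mL, 1 h) and solubilized in DMSO.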

MDA-MB-231 [8] = assay: Cytotoxicity against human MDA-MB-231 cells at 20 uM after 72 hrs by MTT assay; assay type: functional; conditions: MDA-MB-231, 72 h
HBL-100 [9] = assay: Cytotoxicity against human HBL100 cells after 72 hrs by MTT assay; assay type: functional, cell-based; conditions: HBL-100, 72 h
Summary of the method: as §2

In the case of `COc1cc(/C=C/[N+](=O)[O-])ccc1OC(=O)c1ccc(C(C)(C)C)cc1`, the Activity [1] is reported as “Dose-dependent effect”, the inhibition at 20 µM (HBL-100 [2]) is reported as -2.1% and the IC50 [3] is reported as 600 nM. The IC50 [4] was 600 nM, the IC50 [5] was 3500 nM and the IC50 [6] was 1100 nM. The IC50 (MDA-MB-231 [7]) was > 20000 nM, the inhibition at 20 µM (MDA-MB-231 [8]) was 2.5% and the IC50 (HBL-100 [9]) was > 20000 nM.

In the case of `COc1cc(/C=C/[N+](=O)[O-])ccc1OC(=O)c1cccc(Cl)c1Cl`, the Activity [1] is reported as “Dose-dependent effect”, the inhibition at 20 µM (HBL-100 [2]) is reported as 11.5% and the IC50 [3] is reported as 700 nM. The IC50 [4] was 600 nM, the IC50 [5] was 5300 nM and the IC50 [6] was 3300 nM. For the same molecule, the IC50 (MDA-MB-231 [7]) was > 20000 nM, the inhibition at 20 µM (MDA-MB-231 [8]) was -4.9% and the IC50 (HBL-100 [9]) was > 20000 nM.
